From ChEMBL document CHEMBL1765063, “Synthesis and anti-melanogenic activity of hydroxyphenyl benzyl ether analogues” (Bioorg Med Chem, 2011)

Columns and labels:
[1] = test system: Radical scavenging activity; test: Antioxidant activity assessed as DPPH free radical scavenging activity at 100 uM after 30 mins; format: functional
How it was run: (§1)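 Compounds in ethanol mixed 1:1 by volume with 200 µM DPPH stock (stock concentration). Shaken 30 min at room temperature, absorbance read at 517 nm. Percent scavenging taken against DPPH without compound, blank-corrected. Screening done at 100 µM final. […] Triplicate runs, vitamin C as positive control.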

B16 [2] = test: Inhibition of alpha-MSH-induced melanin synthesis in mouse B16 cells grown in a 5% CO2-95% air atmosphere at 10 uM after 3 days; format: functional; details: B16, 72 h
How it was run: (§2)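 Mouse B16 melanoma cells seeded at 2.5×10^3 per well in DMEM with 10% FBS and grown 1 day at 37 °C. α-MSH was added together with compound at various concentrations, then cells were incubated 3 days at 37 °C. Absorbance at 405 nm was read against a synthetic melanin standard curve (melanin dissolved in 0.85 N KOH). IC50 is the mean of triplicate determinations.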

[3] = biological target: T1, Tyrosinase (Mus musculus) (UniProt P11344); test: Inhibition of tyrosinase activity in alpha-MSH-stimulated mouse B16 cells at 100 uM using L-tyrosine as substrate; format: cell-based
T1 sequence (whole entry): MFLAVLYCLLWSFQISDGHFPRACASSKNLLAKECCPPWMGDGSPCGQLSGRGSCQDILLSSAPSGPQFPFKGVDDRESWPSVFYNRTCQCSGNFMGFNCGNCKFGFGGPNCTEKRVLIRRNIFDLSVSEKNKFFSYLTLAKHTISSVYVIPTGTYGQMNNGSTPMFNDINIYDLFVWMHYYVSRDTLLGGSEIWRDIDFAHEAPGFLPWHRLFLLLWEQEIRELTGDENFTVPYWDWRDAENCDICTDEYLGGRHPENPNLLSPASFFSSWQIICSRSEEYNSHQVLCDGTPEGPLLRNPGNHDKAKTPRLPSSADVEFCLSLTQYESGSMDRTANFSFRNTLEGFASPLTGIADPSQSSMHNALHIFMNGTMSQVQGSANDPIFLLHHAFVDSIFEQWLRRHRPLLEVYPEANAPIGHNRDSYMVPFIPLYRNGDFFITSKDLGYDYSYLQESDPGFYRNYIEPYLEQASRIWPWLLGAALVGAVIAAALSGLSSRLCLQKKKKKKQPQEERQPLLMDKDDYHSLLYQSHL
How it was run: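 Enzyme source: B16 cells stimulated 48 h with 10 nM α-MSH, sonicated on ice and centrifuged. Supernatant dialysed against 50 mM sodium phosphate, pH 6.8. Compound preincubated with the cell-free enzyme, then 5 mM L-tyrosine added as substrate. Initial rate of dopachrome formation followed at 475 nm. One unit converts 1 nmol L-tyrosine per min.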

B16 [4] = test: Inhibition of alpha-MSH-induced melanin synthesis in mouse B16 cells grown in a 5% CO2-95% air atmosphere after 3 days; format: functional, cell-based; details: B16, 72 h; how it was run: as §2
[5] = test system: Radical scavenging activity; test: Antioxidant activity assessed as DPPH free radical scavenging activity after 30 mins; format: functional; how it was run: as §1
Tyrosinase = biological target: T2, Tyrosinase (Mus musculus, UniProt P11344); test: Inhibition of tyrosinase activity in alpha-MSH-stimulated mouse B16 cells using L-tyrosine as substrate; format: cell-based
T2 sequence (P11344 whole entry): T1 sequence (whole entry)
How it was run: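 Enzyme source: B16 cells stimulated 48 h with 10 nM α-MSH, sonicated on ice and centrifuged. Supernatant dialysed against 50 mM sodium phosphate, pH 6.8. Compound preincubated with the cell-free enzyme, then 5 mM L-tyrosine added as substrate. One unit converts 1 nmol L-tyrosine per min.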

Row | Compound | inhibition [3] | IC50 (B16 [4]) | EC50 [5] | IC50 (Tyrosinase) | inhibition [1] | inhibition at 10 µM (B16 [2])
1 | Oc1cc(OCc2cccc(Cl)c2)cc(OCc2cccc(Cl)c2)c1 | 1.5% | – | – | – | 22.1% | 21%
2 | Oc1ccc(OCc2cccc(Cl)c2)cc1 | 1% | 1.83 µM | 76.8 µM | – | 54.7% | 78%
3 | Oc1ccc(OCc2ccc(F)cc2)cc1 | 1.5% | – | 102 µM | – | 48.2% | 42%
4 | O=C1O[C@H]([C@@H](O)CO)C(O)=C1O [ASCORBIC ACID] | – | – | 26.2 µM | – | 93.9% | –
5 | Oc1cc(O)cc(OCc2ccc(Cl)c(Cl)c2)c1 | 66% | – | – | 66.4 µM | 37.3% | 15%
6 | OC[C@H]1O[C@@H](Oc2ccc(O)cc2)[C@H](O)[C@@H](O)[C@@H]1O [ARBUTIN] | – | 99 µM | – | – | – | –
7 | Oc1ccc(OCc2ccccc2Cl)cc1 | 0% | – | 113 µM | – | 46.5% | 55%
8 | CC(=O)Oc1cc(O)cc(OCc2ccc(Cl)c(Cl)c2)c1 | – | – | – | – | 8% | –
9 | COc1cc(COc2cc(O)cc(OC(C)=O)c2)cc(OC)c1 | – | – | – | – | 1.7% | –
10 | Oc1cc(OCc2ccc(F)cc2)cc(OCc2ccc(F)cc2)c1 | 5.5% | – | – | – | 21.2% | 12%
11 | Oc1ccc(OCc2ccc(Cl)c(Cl)c2)cc1 | 9.5% | 1.87 µM | – | – | 33.2% | 87%
12 | COc1cc(COc2ccc(O)cc2)cc(OC)c1 | 0% | 1.93 µM | 76.3 µM | – | 54.1% | > 100%
13 | COc1cc(COc2cc(O)cc(O)c2)cc(OC)c1 | 27.5% | – | 129 µM | – | 46.8% | 19%

Now from value to compound, other results behind:

Row | inhibition [3] | IC50 (B16 [4]) | EC50 [5] | IC50 (Tyrosinase) | Compound | inhibition [1] | inhibition at 10 µM (B16 [2])
14 | 0% | – | – | – | Oc1cc(OCc2ccc(Cl)c(Cl)c2)cc(OCc2ccc(Cl)c(Cl)c2)c1 | 17% | 4%
15 | 0% | – | – | – | COc1cc(COc2cc(O)cc(OCc3cc(OC)cc(OC)c3)c2)cc(OC)c1 | 27.4% | 6%
16 | 70.5% | – | 119 µM | 54.7 µM | Oc1cc(O)cc(OCc2cccc(Cl)c2)c1 | 49% | 18%
17 | 45.5% | – | 165 µM | – | Oc1cc(O)cc(OCc2ccccc2Cl)c1 | 42.8% | 11%
18 | 55.5% | – | 140 µM | 90 µM | Oc1cc(O)cc(OCc2ccc(F)cc2)c1 | 46.6% | 14%
19 | 3.5% | – | – | – | Oc1cc(OCc2ccccc2Cl)cc(OCc2ccccc2Cl)c1 | 15.6% | 33%
